Experimental data reported in ChEMBL document CHEMBL4402562, “Discovery of Novel Peptidomimetic Boronate ClpP Inhibitors with Noncanonical Enzyme Mechanism as Potent Virulence Blockers in Vitro and in Vivo” (J Med Chem, 2020).
Activity calls are given as the source filed them. No cut-off for these calls is given here.

How the values were obtained:
[1] = biological target: T1, ATP-dependent Clp protease proteolytic subunit (Staphylococcus aureus (strain NCTC 8325)) (UniProt Q2G036); assay: Binding affinity to N-terminal His6-sumo-tagged full length Staphylococcus aureus ClpP expressed in Escherichia coli […] assessed as change in melting temperature at 100 uM by differential scanning calorimetry analysis
T1 sequence (whole entry): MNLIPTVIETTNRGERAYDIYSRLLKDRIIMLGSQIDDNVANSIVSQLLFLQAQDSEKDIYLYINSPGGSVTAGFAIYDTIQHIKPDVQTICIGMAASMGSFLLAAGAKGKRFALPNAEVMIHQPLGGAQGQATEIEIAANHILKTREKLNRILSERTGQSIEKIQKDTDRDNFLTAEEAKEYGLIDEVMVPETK
Outline: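 DSC: SaClpP at 0.5 mg/mL (25 μM) incubated at RT with 100 μM inhibitor in assay buffer. Scanned at 1 °C/min over 30–90 °C, with a buffer-buffer scan subtracted. Tm taken as the thermogram peak maximum. Run once, single sample.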

[2] = biological target: T1, ATP-dependent Clp protease proteolytic subunit (Staphylococcus aureus (strain NCTC 8325)); assay: (§1) Inhibition of N-terminal His6-sumo-tagged full length Staphylococcus aureus ClpP expressed in Escherichia coli BL2 (DE3) at 20-fold molar excess pre-incubated for 10 mins before Suc-LY-AMC addition and measured after 1 hr followed by dialysis for 72 hrs by fluorescence based assay relative to control
Outline: (§2)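 ClpP (1 μM, 100 mM Hepes pH 7.0, 100 mM NaCl) incubated 1 h at RT with 20-fold molar excess inhibitor or DMSO. Dialyzed at 4 °C, buffer changed after 6 h and then every 24 h. Aliquots assayed for peptidase activity with Suc-LY-AMC. Thrice, single sample.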

[3] = Cytotoxicity in human HepG2 cells assessed as reduction in cell viability incubated for 24 hrs by MTT assay; assay type: cell-based
Outline: (§3)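 MTT assay. HeLa (3×10^3 cells) or HepG2 (4×10^3 cells) seeded in DMEM and grown 24 h, then given compound for a further 24 h. Absorbance read at 570 nm against DMSO wells. GI50 from dose-response fit; three experiments, triplicate wells.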

[4] = biological target: 20S proteasome (Homo sapiens) (UniProt P49721+P20618+P28074+P28062+P28065+P28072+P25786+P25787+P25788+P25789+P28066+P60900+O14818+Q8TAA3+P40306+A5LHX3+P49720+P28070+Q99436); assay: Inhibition of 20S proteasome (unknown origin) pre-incubated before Suc-LLVY-AM addition and measured after 1 hr by fluorescence based assay; assay type: protein-complex assay
[5] = biological target: T1, ATP-dependent Clp protease proteolytic subunit (Staphylococcus aureus (strain NCTC 8325)); assay: as §1, with “[…] assessed as enzyme activity recovery level” for “(DE3)”, “dialysis up to” for “dialysis for”; set-up: scale not given: the % may be the effect or the level left; outline: as §2
[6] = Inhibition of human ClpP (57 to 277 residues) expressed in Escherichia coli […] pre-incubated for 10 mins before Ac-WLA-AMC addition and measured after 1 hr by fluorescence based assay relative to control
Outline: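 hClpP (3.5 μM monomer) in 25 mM Tris-HCl pH 8.0, 100 mM KCl. Preincubated 10 min at RT with inhibitor, two-fold dilutions over 8 steps from 100 μM. Then 100 μM Ac-WLA-AMC, 380/440 nm for 1 h at 37 °C, slopes normalized to DMSO. Thrice, triplicate wells.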

[7] = Induction of hemolysis in sheep erythrocytes by measuring hemoglobin release incubated for 15 mins; assay type: cell-based, Ovis aries, Erythrocyte
Outline: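 Serially diluted compound mixed directly with 2% sheep erythrocytes in 10 mM Tris pH 7.4, 0.9% NaCl. Buffer served as negative and water as positive control. After 1,500 rpm, 15 min spin, released hemoglobin read at 545 nm. Three experiments, triplicate tubes.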

[8] = Inhibition of Pseudomonas aeruginosa ClpP1 expressed in Escherichia coli […] pre-incubated for 10 mins before Suc-LY- AMC addition and measured after 1 hr by fluorescence based assay relative to control
Outline: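 PaClpP1 (0.5 μM monomer) in 25 mM Tris-Cl pH 7.5, 150 mM NaCl. Preincubated 10 min at RT with inhibitor, two-fold dilutions over 8 steps from 50 μM. Then 50 μM Suc-LY-AMC, 380/440 nm for 1 h at 37 °C, slopes normalized to DMSO. Thrice, triplicate wells.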

[9] = biological target: T2, ATP-dependent Clp protease proteolytic subunit (Staphylococcus aureus (strain NCTC 8325), UniProt Q2G036); assay: (§4) Inhibition of N-terminal His6-sumo-tagged full length Staphylococcus aureus ClpP expressed in Escherichia coli […] pre-incubated for 10 mins before Suc-LY-AMC addition and measured after 1 hr by fluorescence based assay
T2 sequence (Q2G036 whole entry): T1 sequence (whole entry)
Outline: (§5)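 SaClpP (1 μM monomer) in 100 mM Hepes pH 7.0, 100 mM NaCl. Preincubated 10 min at RT with inhibitor, two-fold dilutions over 8 steps from 100 μM. Suc-LY-AMC at 200 μM, 380/440 nm recorded for 1 h at 37 °C, slopes normalized to DMSO. For kinact/Ki, inhibitor premixed with substrate and reaction started by enzyme, fitted by least squares. Thrice, triplicate wells.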

[10] = biological target: T1, ATP-dependent Clp protease proteolytic subunit (Staphylococcus aureus (strain NCTC 8325)); assay: as §4; outline: as §5
[11] = Inhibition of AlgW (unknown origin) up to 100 uM pre-incubated for 10 mins before Abz-T-V-A-W-pNA addition and measured after 1 hr by fluorescence based assay
[12] = biological target: T1, ATP-dependent Clp protease proteolytic subunit (Staphylococcus aureus (strain NCTC 8325)); assay: Inhibition of N-terminal His6-sumo-tagged full length Staphylococcus aureus ClpP expressed in Escherichia coli […] (DE3) assessed as Kinact/Ki ratio […] and measured after 1 hr by fluorescence based assay
[13] = biological target: Coagulation factor X (Homo sapiens) (UniProt P00742); assay: Inhibition of human F10a up to 100 uM pre-incubated for 10 mins before Pefachrome Fxa addition and measured after […] based assay
Chain of Coagulation factor X (Homo sapiens) (P00742 41-179 limits assumed): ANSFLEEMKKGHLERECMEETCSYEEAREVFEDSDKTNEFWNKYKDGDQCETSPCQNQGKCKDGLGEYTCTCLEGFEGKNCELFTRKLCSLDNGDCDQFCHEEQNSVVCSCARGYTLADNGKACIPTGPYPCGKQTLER
Chain of Coagulation factor X (Homo sapiens) (P00742 235-488 limits assumed): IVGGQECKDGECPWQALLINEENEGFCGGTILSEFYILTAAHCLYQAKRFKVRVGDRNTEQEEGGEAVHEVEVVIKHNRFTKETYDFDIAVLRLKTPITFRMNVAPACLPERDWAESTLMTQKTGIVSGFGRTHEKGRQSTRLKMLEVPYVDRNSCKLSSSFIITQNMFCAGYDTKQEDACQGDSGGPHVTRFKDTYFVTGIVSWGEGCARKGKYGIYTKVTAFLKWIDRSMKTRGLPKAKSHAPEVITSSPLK

[14] = biological target: T2, ATP-dependent Clp protease proteolytic subunit; assay: Inhibition of ClpP in methicillin-resistant Staphylococcus aureus ATCC 33591 assessed as reduction in bacteria-induced hemolysis of sheep erythrocytes by measuring hemoglobin release incubated for 15 mins
[15] = Cytotoxicity in human HeLa cells assessed as reduction in cell viability incubated for 24 hrs by MTT assay; assay type: cell-based; outline: as §3
Staphylococcus aureus [16] = assay: Growth inhibition of methicillin-resistant Staphylococcus aureus ATCC 33591 up to 64 uM incubated for 18 hrs by broth microdilution method; assay type: functional, organism-based
Outline: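 MRSA ATCC 33591 at ~5×10⁵ CFU/mL in MHB with graded compound concentrations vs DMSO; OD600 growth curves over 18 h; three experiments, triplicate wells. MIC by CLSI broth microdilution in CAMHB, 0.5-256 µg/mL, 18 h at 37 °C, lowest concentration with no visible growth.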

Staphylococcus aureus [17] = assay: Inhibition of Staphylococcus aureus ClpXP expressed in Escherichia coli […] at 1 to 100 uM using FITC-casein substrate in presence of ATP-regenerating system incubated for 50 mins by fluorescence based assay
Outline: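 3.6 μM SaClpP with 3 μM SaClpX in 25 mM Hepes pH 7.5, 20 mM MgCl2, 30 mM KCl, 0.03% Tween 20, 10% glycerol, 2 mM DTT. ATP regeneration: 4 mM ATP, 20 U/mL creatine kinase, 16 mM creatine phosphate. FITC-casein 0.048 mg/mL, 494/521 nm for 50 min; slope 300–1200 s vs DMSO. Thrice, triplicate wells.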

Staphylococcus aureus [18] = assay: (§6) Antivirulence activity against methicillin-resistant Staphylococcus aureus ATCC 33591 infected in BALB/c mouse model of skin abscess assessed as reduction in severe alveolar destruction at 3 mg/kg injected into shaved area of skin once daily for 4 days measured after 12 hrs post last dose by hematoxylin and eosin staining based optical microscopy; assay type: functional, organism-based
Outline: (§7)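 Same MRSA ATCC 33591 skin-abscess model in female BALB/c mice (n=5/group), 40 µL compound at 1.5 or 3 mg/kg injected into the infected shaved skin once daily for 4 days. On day 4 infected skin and heart, liver, spleen, lung, kidney fixed in 4% paraformaldehyde, embedded, sectioned, H&E stained and examined by microscopy; PBS-treated uninfected and vehicle controls.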

Staphylococcus aureus [19] = assay: as §6, with “skin inflammation” for “severe alveolar destruction”; assay type: functional, organism-based; outline: as §7
Staphylococcus aureus [20] = assay: as §6, with “preservation of skin integrity” for “reduction in severe alveolar destruction”; assay type: functional, organism-based; outline: as §7
Staphylococcus aureus [21] = assay: as §6, with “heart histopathological changes” for “severe alveolar destruction”; assay type: functional, organism-based; outline: as §7
Staphylococcus aureus [22] = assay: as §6, with “interstitium thickening” for “severe alveolar destruction”; assay type: functional, organism-based; outline: as §7
Staphylococcus aureus [23] = assay: as §6, with “liver histopathological changes” for “severe alveolar destruction”; assay type: functional, organism-based; outline: as §7
Staphylococcus aureus [24] = assay: as §6, with “spleen histopathological changes” for “severe alveolar destruction”; assay type: functional, organism-based; outline: as §7
Staphylococcus aureus [25] = assay: as §6, with “kidney histopathological changes” for “severe alveolar destruction”; assay type: functional, organism-based; outline: as §7

Compound	ΔTm [1] [°C]	GI50 at 24 h [3] [µM]	Activity [5] [%]	HC50 at 0.25 h [7] [µM]	IC50 [9] [µM]	inhibition [10]	Ratio [12] [×10² /s.M]	EC50 [14] [µM]	GI50 at 24 h [15] [µM]	further results
COC(=O)c1ccc(OC(=O)CCc2cc(OC)c(OC)c(OC)c2)cc1										Activity [1]: inactive; inhibition [2]: Active
COc1ccc(C(=O)N[C@@H](Cc2ccccc2)C(=O)N[C@@H](CC(C)C)B(O)O)cc1	29.5 to 42.2	> 200	100	> 500	1.9	Dose-dependent effect	6.7	3.3	196	inhibition [4]: Active; IC50 [6]: 3 to 25 µM; IC50 [8]: 3 to 25 µM; inhibition [11]: inactive; inhibition [13]: inactive
CC(C)C[C@H](NC(=O)CNC(=O)c1cc(Cl)ccc1Cl)B(O)O [IXAZOMIB]		> 200		408	5.3 to 5.7	Dose-dependent effect	2.4	3.6	182	
CC(C)Cc1ccc(C(C)C(=O)N[C@@H](Cc2ccc(O)cc2)C(=O)N[C@@H](CC(C)C)B(O)O)cc1 (some centres undefined)	29.5 to 42.2	117	100	> 500	1.4	Dose-dependent effect	7.2	9.6	83	inhibition [4]: Active; IC50 [6]: 3 to 25 µM; IC50 [8]: 3 to 25 µM; inhibition [11]: inactive; inhibition [13]: inactive
CC(C)Cc1ccc(C(C)C(=O)N[C@@H](Cc2c[nH]c3ccccc23)C(=O)N[C@@H](CC(C)C)B(O)O)cc1 (some centres undefined)	29.5 to 42.2	54.8	100	> 500	1.9	Dose-dependent effect	8	2.6	71.2	growth inhibition (GI) (Staphylococcus aureus [16]): inactive
CC(C)C[C@H](NC(=O)[C@H](Cc1ccccc1)NC(=O)c1cnccn1)B(O)O [BORTEZOMIB]	29.5 to 42.2	101	100	> 500	5.3	Dose-dependent effect	2.2	23.5	168	inhibition (Staphylococcus aureus [17]): inactive
COc1ccc(C(=O)N[C@@H](Cc2ccccc2)C(=O)N[C@@H](CC(C)C)B(O)O)c(C)c1	29.5 to 42.2	> 200	100	> 500	1.5	Dose-dependent effect	9.1	14.8	> 200	
CN[C@H](CC(C)C)C(=O)N[C@H]1C(=O)N[C@@H](CC(N)=O)C(=O)N[C@H]2C(=O)N[C@H]3C(=O)N[C@H](C(=O)N[C@H](C(=O)O)c4cc(O)cc(O)c4-c4cc3ccc4O)[C@H](O)c3ccc(c(Cl)c3)Oc3cc2cc(c3O[C@@H]2O[C@H](CO)[C@@H](O)[C@H](O)[C@H]2O[C@H]2C[C@](C)(N)[C@H](O)[C@H](C)O2)Oc2ccc(cc2Cl)[C@H]1O										Activity (Staphylococcus aureus [18]): Active; Activity (Staphylococcus aureus [19]): Active; Activity (Staphylococcus aureus [20]): Active; Activity (Staphylococcus aureus [21]): Active; Activity (Staphylococcus aureus [22]): Active; Activity (Staphylococcus aureus [23]): Active; Activity (Staphylococcus aureus [24]): Active; Activity (Staphylococcus aureus [25]): Active
